The source of these data is ChEMBL document CHEMBL1135463 (J Med Chem, 2002).

≈ marks a conversion by molar mass, not a printed value. Calls of active or inactive are those of the source. The rule behind the calls is not given here. Some results are limits rather than exact numbers.

A word on the GI50: it is the concentration at which growth is held to half of that of the control. Read a low GI50 as more potent growth inhibition. As a reminder, the MIC is the lowest concentration found to suppress growth. What is called inhibition is the share of the control response that was lost under treatment. In general, IC50 refers to the concentration that inhibits the measured activity by half. Low values mean greater potency in that assay, high ones weaker potency in that assay.

The subject of assay [1] is DU-145. Put plainly: In vitro growth inhibition of DU-145 (human prostate carcinoma) cell line. The class given is functional.
In a further assay the test system is MCF7. Put plainly: Cell growth inhibition of breast MCF-7 cells, expressed as 50% reduction in the net protein increase. The class given is functional. As to conditions: Homo sapiens.
Assay [2] is described as follows: In vitro growth inhibition of NCI-H460 (human non-small cell lung carcinoma) cell line. The class given is functional.
Assay [3] concerns P388. As to the kind of experiment: In vitro inhibition of P388 (murine leukemia) cell proliferation. The class given is functional. Conditions: Mus musculus, read-out: ED50 (the source's name).
For assay [4], the system named is KM-20L2. As to the kind of experiment: In vitro growth inhibition of KM20L2 cell line. Conditions: Homo sapiens. The class given is functional.
Assay [5] deals with SF-268. Put plainly: In vitro growth inhibition of central nervous system SF-268 cell line. As to conditions: Homo sapiens. The class given is functional.
Assay [6] concerns BXPC-3. Put plainly: In vitro growth inhibition of BXPC-3 (human pancreatic adenocarcinoma) cell line. The class given is functional.
A further assay relates to Neisseria gonorrhoeae. Put plainly: The minimum inhibitory concentration (MIC) that inhibits all visible growth of the Neisseria gonorrhoeae (bacteria). The class given is functional. Summed up:
(§1)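 Broth microdilution following NCCLS reference methods (M7-A4 for aerobic bacteria, the yeast broth dilution standard for fungi). MIC is the lowest compound concentration giving optically clear wells, with no visible growth of the test organism.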

In another assay the test system is Candida albicans. As to the kind of experiment: The minimum inhibitory concentration (MIC) that inhibits all visible growth of the Candida albicans (fungus) at 64 ug/mL; NI is no inhibition. The class given is functional, organism-based. Summed up:
as §1

Assay [7] relates to DU-145. As to the kind of experiment: Cell growth inhibition of prostate DU-145 cells, expressed as 50% reduction in the net protein increase. The class given is functional. As to conditions: Homo sapiens. Summed up:
(§2)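 Human tumour lines kept in 5% FBS/RPMI-1640, plated and incubated 24 h before compound dilutions were added. Exposure 48 h, then TCA fixation, washing and sulforhodamine B staining, with optical density read on a plate reader. GI50 is the concentration giving a 50% reduction in net protein increase, calculated from the OD data.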

In assay [8] the target is T1, Tubulin (Bos taurus) (UniProt Q6B856+Q862L2+Q862F3). Put plainly: Inhibition of radiolabeled [3H]colchicine binding to tubulin at a concentration of 5 uM of the compound. The class given is protein assay. Summed up: (§3)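 [3H]colchicine 5.0 µM incubated with tubulin 1.0 µM plus inhibitor at the stated level, 10 min at 37 °C, then colchicine binding measured. Reported as percent inhibition.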

The test system of assay [9] is BXPC-3. Put plainly: Cell growth inhibition against pancreatic BXPC-3 cells, 50% reduction in the net protein increase. Conditions: Homo sapiens. The class given is functional. An outline of the steps:
as §2

Assay [10] has as its system Streptococcus pneumoniae. As to the kind of experiment: The minimum inhibitory concentration (MIC) that inhibits all visible growth of the Streptococcus pneumoniae (bacteria) at 64 ug/mL; NI is no inhibition. The class given is functional, organism-based. Summed up:
as §1

In assay [11] the test system is Enterococcus faecalis. Put plainly: the minimum inhibitory concentration (MIC) that inhibits all visible growth of the Enterococcus faecalis (bacteria) at 64 ug/mL; NI is no inhibition. The class given is functional, organism-based. Summed up:
as §1

Assay [12] deals with KM-20L2. As to the kind of experiment: Cell growth inhibition of colon KM20L2 cells, expressed as 50% reduction in the net protein increase. The class given is functional. As to conditions: Homo sapiens. An outline of the steps:
as §2

In the next assay the test system is Enterobacter cloacae. Put plainly: The minimum inhibitory concentration (MIC) that inhibits all visible growth of the Enterobacter cloacae (bacteria) at 64 ug/mL; NI is no inhibition. The class given is functional, organism-based. Summed up: as §1
The target in another assay is Tubulin (Bos taurus, UniProt Q6B856+Q862L2+Q862F3). As to the kind of experiment: Inhibition of tubulin polymerization reported as IC50. The class given is functional.
For assay [13], the system named is Enterococcus faecalis. As to the kind of experiment: The minimum inhibitory concentration (MIC) that inhibits all visible growth of the Enterococcus faecalis (bacteria) at 64 ug/mL; NI is no inhibition. The class given is functional, organism-based. Summed up: as §1
A further assay concerns Staphylococcus aureus. As to the kind of experiment: The minimum inhibitory concentration (MIC) that inhibits all visible growth of the Staphylococcus aureus (bacteria) at 64 ug/mL; NI is no inhibition. The class given is functional, organism-based. An outline of the steps:
as §1

In another assay the test system is Escherichia coli. As to the kind of experiment: The minimum inhibitory concentration (MIC) that inhibits all visible growth of the Escherichia coli (bacteria) at 64 ug/mL; NI is no inhibition. The class given is functional, organism-based. Summed up: as §1
Assay [14] deals with Stenotrophomonas maltophilia. Put plainly: The minimum inhibitory concentration (MIC) that inhibits all visible growth of the Stenotrophomonas maltophilia (bacteria) at 64 ug/mL; NI is no inhibition. The class given is functional, organism-based. Summed up: as §1
The next assay concerns Cryptococcus neoformans. Put plainly: Minimum inhibitory concentration (MIC) that inhibits all visible growth of the Cryptococcus neoformans (fungus) at 64 ug/mL; NI is no inhibition. The class given is functional, organism-based. Summed up:
as §1

For assay [15], the system named is Micrococcus luteus. Put plainly: the minimum inhibitory concentration (MIC) that inhibits all visible growth of the Micrococcus luteus (bacteria) at 64 ug/mL; NI is no inhibition. The class given is functional, organism-based. Summed up: as §1
A further assay has as its system NCI-H460. Put plainly: Cell growth inhibition of lung-NSC NCI-H460 cells, expressed as 50% reduction in the net protein increase. Conditions: Homo sapiens. The class given is functional. An outline of the steps: as §2
Assay [16] addresses T1, Tubulin (Bos taurus). Put plainly: Inhibition of radiolabeled [3H]colchicine binding to tubulin at a concentration of 2 uM of the compound. The class given is protein assay. An outline of the steps:
as §3

Assay [17] concerns P388. As to the kind of experiment: Evaluated for cell growth inhibition of the mouse leukemia P388 cells in 10% horse serum/Fisher media. The class given is functional. As to conditions: read-out: ED50 (the source's name). An outline of the steps: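 Murine P388 leukaemia cells grown in 10% horse serum/Fisher medium, incubated 24 h, then compound dilutions added. After 48 h, cells counted on a Coulter Z1 particle counter and the ED50 for growth inhibition calculated.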

Assay [18] has as its system SF-268. As to the kind of experiment: Cell growth inhibition of central nervous system (CNS) SF-268 cells, expressed as 50% reduction in the net protein increase. The class given is functional. As to conditions: Homo sapiens. Summed up: as §2
Assay [19] concerns Streptococcus pneumoniae. Put plainly: The minimum inhibitory concentration (MIC) that inhibits all visible growth of the Streptococcus pneumoniae (bacteria). The class given is functional. Summed up:
as §1

The subject of assay [20] is Micrococcus luteus. As to the kind of experiment: the minimum inhibitory concentration (MIC) that inhibits all visible growth of the Micrococcus luteus (bacteria). The class given is functional. Summed up: as §1

On to `Oc1ccc(/C=C\c2cc(O)cc(O)c2)cc1` [CIS-RESVERATROL], for which the GI50 in the assay with DU-145 [1] worked out at 10.2 µg/mL (≈ 44.7 µM); with MCF7, 14.8 µg/mL (≈ 64.8 µM); in [2] it was 13.2 µg/mL (≈ 57.8 µM); with KM-20L2 [4], 22 µg/mL (≈ 96.4 µM); in the assay with SF-268 [5], 5 µg/mL (≈ 21.9 µM); in the assay on BXPC-3 [6] it was 15.5 µg/mL (≈ 67.9 µM). Also, in the assay on P388 [3], the EC50 amounted to 24.4 µg/mL (≈ 107 µM).
In the case of `Oc1ccc(/C=C/c2cc(O)cc(O)c2)cc1` [RESVERATROL], in the assay on Neisseria gonorrhoeae, it took 16 µg/mL (≈ 70.1 µM) to inhibit growth (MIC). The EC50 in the assay on P388 [3] came to 4.49 µg/mL (≈ 19.7 µM).
Consider `COc1ccc(C(=O)c2cc(OC)cc(OC)c2)cc1`, for which the MIC result with Candida albicans, in the assay on Streptococcus pneumoniae [10], in the assay with Enterococcus faecalis [11], with Enterobacter cloacae, in the assay on Enterococcus faecalis [13] and in the assay with Staphylococcus aureus was “inactive” in each case. In addition, the MIC result (in the assay on Escherichia coli; in assay [14]; in the assay with Cryptococcus neoformans; in the assay on Micrococcus luteus [15]) was “inactive” throughout. Moreover, the GI50 with DU-145 [7] came out at 1.2 µg/mL (≈ 4.41 µM); in the assay on BXPC-3 [9] it was 0.42 µg/mL (≈ 1.54 µM); with KM-20L2 [12], 0.42 µg/mL (≈ 1.54 µM); in the assay with NCI-H460 it was 0.53 µg/mL (≈ 1.95 µM); in the assay on SF-268 [18], 0.86 µg/mL (≈ 3.16 µM). For the same molecule, the figures for the inhibition on Tubulin (Bos taurus) [8] and at Tubulin (Bos taurus) [16] were 69% and 47%, respectively. At Tubulin, this molecule registered an IC50 of 2600 nM. The MIC against Neisseria gonorrhoeae worked out at 32 µg/mL (≈ 118 µM). Also, in the assay on P388 [17], the EC50 is 1.23 µg/mL (≈ 4.52 µM).
Turning to `COc1ccc(/C=C\c2cc(OC)c(OC)c(OC)c2)cc1O` [COMBRETASTATIN A4], the GI50 with DU-145 [7] is 0.0008 µg/mL (≈ 0.00253 µM); in the assay with BXPC-3 [9], 0.39 µg/mL (≈ 1.23 µM); in the assay on KM-20L2 [12], 0.34 µg/mL (≈ 1.07 µM); in the assay with NCI-H460 it was 0.0006 µg/mL (≈ 0.0019 µM); in the assay on SF-268 [18], over 0.01 µg/mL. In addition, in the assay with P388 [17], the EC50 came out at 0.0003 µg/mL (≈ 0.000948 µM).
`COc1ccc(/C=C/c2cc(O)cc(O)c2)cc1` [RESVERATROL 4'-METHYL ETHER]: the GI50 was 2.7 µg/mL (≈ 11.1 µM) in the assay with DU-145 [1]; 3.4 µg/mL (≈ 14 µM) with MCF7; 6.8 µg/mL (≈ 28.1 µM) in assay [2]; 3.8 µg/mL (≈ 15.7 µM) with KM-20L2 [4]; 3.1 µg/mL (≈ 12.8 µM) in the assay on SF-268 [5]; 6.3 µg/mL (≈ 26 µM) in the assay on BXPC-3 [6]. The EC50 with P388 [3] was 28.9 µg/mL (≈ 119 µM).
Turning to `COc1cc(OC)cc(C(O)c2ccc(O)cc2)c1` (centres undefined), the MIC entry in the assay on Candida albicans, with Enterococcus faecalis [11], in the assay with Enterobacter cloacae, in the assay with Enterococcus faecalis [13], in the assay with Staphylococcus aureus and with Escherichia coli was “inactive” throughout. In addition, the MIC entry (in assay [14]; in the assay with Cryptococcus neoformans; in the assay with Micrococcus luteus [15]) was “inactive” each time. Also, the GI50 worked out at 5.8 µg/mL (≈ 22.3 µM) with DU-145 [1]; 2 µg/mL (≈ 7.68 µM) with MCF7; 2.3 µg/mL (≈ 8.84 µM) in assay [2]; 5.3 µg/mL (≈ 20.4 µM) with KM-20L2 [4]; 0.65 µg/mL (≈ 2.5 µM) in the assay with SF-268 [5]; 1.3 µg/mL (≈ 4.99 µM) with BXPC-3 [6]. Moreover, the MIC in the assay with Neisseria gonorrhoeae was 4 µg/mL (≈ 15.4 µM); against Streptococcus pneumoniae [19] it was 16 µg/mL (≈ 61.5 µM). Besides, the EC50 with P388 [3] is over 10 µg/mL.
Consider `COc1ccc(C(=O)c2cc(O)cc(O)c2)cc1`, for which the GI50 in the assay on DU-145 [1] is 15 µg/mL (≈ 61.4 µM); in the assay on MCF7, 21.7 µg/mL (≈ 88.8 µM); in [2], 16.6 µg/mL (≈ 68 µM); in the assay with KM-20L2 [4] it was 24.5 µg/mL (≈ 100 µM); with SF-268 [5] it was 24.5 µg/mL (≈ 100 µM); with BXPC-3 [6] it was 21.2 µg/mL (≈ 86.8 µM). Moreover, in the assay on P388 [3], the EC50 was 17.8 µg/mL (≈ 72.9 µM).
In the assay on Micrococcus luteus [20], `COc1ccc(/C=C/c2cc(O)cc(OC)c2)cc1` had an MIC of 16 µg/mL (≈ 62.4 µM). For the same molecule, the EC50 in the assay on P388 [3] was 31.5 µg/mL (≈ 123 µM).
As for `COc1ccc(/C=C/c2cc(OC)cc(OC)c2)cc1` [TRISMETHOXYRESVERATROL], the GI50 amounted to 1.5 µg/mL (≈ 5.55 µM) in the assay on DU-145 [1], 0.62 µg/mL (≈ 2.29 µM) in [2], 0.56 µg/mL (≈ 2.07 µM) with SF-268 [5] and 0.35 µg/mL (≈ 1.29 µM) in the assay on BXPC-3 [6]. In addition, the EC50 with P388 [3] was determined as 2.77 µg/mL (≈ 10.2 µM).
